The sample as a whole holds a higher share of hits than the screen did.
T cruzi HTS: inhibitors of intracellular Trypanosoma cruzi; intracellular Trypanosoma cruzi in host cells, plate reader; activity score (inhibition), % at 5.01 µM; actives 4.9% (n = 22,000); in the data active = activity score above about 55%;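 note: parasites and compound incubated about four days before reading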
A1 apoptosis 2: compounds inhibiting A1, read as caspase activation | AID 2465 | MEF A1-2A-BIM cells, caspase-Glo luminescence, 3 h; percent of clofoctol response, DMSO zero | 24,000 tested, under 10 active | caspase activation, % (no concentration beside the values); in the data active = caspase activation above about 5.9%
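Evaluation: Caspase-3/7 activity from luminescence increase | Assay system: A1-2A-BIM mouse embryonic fibroblasts | Quantity: 2500 MEF cells/well | Medium: RPMI-1640 plus 10% FBS | Detection: Caspase-Glo 3/7 luminescence, 1 h at room temperature | Dosing: 50 nL compound per well, pinned | Timing: Cells settled overnight, compound exposure 3 h at 37 °C, 5% CO2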
INS-1E rescue: INS-1E beta cell protection from cytokine death | INS-1E cytokine-induced death, ATP luminescence, 48 h; normalised: neutral wells 0, positive control 100 | protection from cytokine-induced ATP loss, % at 10 µM | actives 0.1% (n = 20,000) | AID 488910;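 active = mean replicate protection from cytokine-induced ATP loss at least 50% and at least 75% of replicates each reaching 50%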
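Assay system: INS-1E rat cells / Quantity: 8000 cells per well / Medium: RPMI without phenol red, 5% FBS / Probe or stimulus: three-cytokine cocktail (IFN-γ, TNF-α, IL-1β) / Dosing: one compound concentration, pin transfer / Timing: 48 h co-treatment, 10 min post-lysis read / Technique: CellTiter-Glo luminescence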
A number is an active result.

`COc1ccc(S(=O)(=O)Nc2ccc3c(c2)C(=O)N([C@H](C)CO)C[C@@H](C)[C@@H](CN(C)Cc2ccc(Oc4ccccc4)cc2)O3)cc1` gave T cruzi HTS inactive and INS-1E rescue inactive.
`C[C@H]1CN([C@@H](C)CO)C(=O)Cc2cc(NC(=O)Nc3cccc4ccccc34)ccc2O[C@@H]1CN(C)Cc1ccc(Oc2ccccc2)cc1` gave T cruzi HTS 70, A1 apoptosis 2 inactive and INS-1E rescue inactive.
`C[C@@H]1CN([C@H](C)CO)C(=O)c2cc(NS(=O)(=O)c3cccs3)ccc2O[C@H]1CN(C)Cc1ccc(C(=O)Nc2ccccc2N)cc1` gave A1 apoptosis 2 inactive.
Screening COc1ccc(S(=O)(=O)Nc2ccc3c(c2)CC(=O)N([C@H](C)CO)C[C@H](C)[C@H](CN(C)Cc2ccc(Cl)c(Cl)c2)O3)cc1 returned T cruzi HTS inactive and INS-1E rescue inactive.
Screening C[C@H]1CN([C@@H](C)CO)C(=O)Cc2cc(NC(=O)C3CC3)ccc2O[C@@H]1CN(C)Cc1ccc(C(F)(F)F)cc1 returned T cruzi HTS 74.2, A1 apoptosis 2 inactive and INS-1E rescue inactive.
`O=C(O)CCCCCC(=O)N/N=C/c1ccccc1[N+](=O)[O-]` gave T cruzi HTS inactive, A1 apoptosis 2 inactive and INS-1E rescue inactive.
COC(=O)CCCCCCC(=O)N/N=C/c1ccc(N2CCCC2)cc1 was read as T cruzi HTS inactive, A1 apoptosis 2 inactive and INS-1E rescue inactive.
`C[C@H](CO)N1C[C@H](C)[C@@H](CN(C)C(=O)Nc2cccc3ccccc23)Oc2c(NC(=O)Nc3ccc(C(F)(F)F)cc3)cccc2C1=O` gave T cruzi HTS 61.3 and INS-1E rescue inactive.
`C=CCNC(=O)[C@H]1[C@@H]2C(=O)O[C@@H](c3ccccc3)[C@@H](c3ccccc3)N2[C@@H](c2ccccc2OCCO)[C@]12C(=O)Nc1ccc(C#CC3=CCCCC3)cc12` gave A1 apoptosis 2 inactive.
Screening O=C(O)c1ccc(/C=N/NC(=O)c2cccc(C(=O)NO)c2)cc1 returned T cruzi HTS inactive, A1 apoptosis 2 inactive and INS-1E rescue inactive.
For Cc1nnc(Sc2ccc(/C=N/NC(=O)CCCCCCC(=O)Nc3ccccc3O)o2)n1C the results were T cruzi HTS inactive and INS-1E rescue inactive.
C[C@@H]1CN([C@@H](C)CO)C(=O)Cc2cc(NS(=O)(=O)c3ccc(F)cc3)ccc2O[C@H]1CN(C)Cc1ccc(Oc2ccccc2)cc1 was read as A1 apoptosis 2 inactive.
Screening C[C@H](CO)N1C[C@H](C)[C@@H](CN(C)C(=O)Nc2ccc(F)cc2)Oc2c(NC(=O)c3nc4ccccc4s3)cccc2C1=O returned T cruzi HTS inactive, A1 apoptosis 2 inactive and INS-1E rescue inactive.
C[C@H](CO)N1C[C@H](C)[C@@H](CN(C)Cc2ccc(Oc3ccccc3)cc2)Oc2ccc(NC(=O)C3CCCCC3)cc2CC1=O was read as A1 apoptosis 2 inactive.
For COC(=O)CCCCCCC(=O)N/N=C/CNC(=O)OC(C)(C)C the results were T cruzi HTS inactive, A1 apoptosis 2 inactive and INS-1E rescue inactive.
COC(=O)CCCCCCC(=O)N/N=C/c1cc(I)cc(I)c1O was read as T cruzi HTS 88.0, A1 apoptosis 2 inactive and INS-1E rescue inactive.
CC(C)NC(=O)Nc1cccc2c1O[C@@H](CN(C)Cc1ccc(C(=O)Nc3ccccc3N)cc1)[C@@H](C)CN([C@H](C)CO)C2=O was read as T cruzi HTS inactive, A1 apoptosis 2 inactive and INS-1E rescue inactive.
C[C@H](CO)N1C[C@H](C)[C@H](CN(C)Cc2ccc(C(F)(F)F)cc2)Oc2c(NC(=O)Nc3ccc4c(c3)OCO4)cccc2C1=O was read as T cruzi HTS inactive and INS-1E rescue inactive.
For NC(=O)COc1ccc(/C=N/NC(=O)c2ccccc2O)cc1 the results were T cruzi HTS inactive, A1 apoptosis 2 inactive and INS-1E rescue inactive.
Screening O=C(NO)c1cccc(C(=O)N/N=C/c2cn(S(=O)(=O)c3ccccc3)c3ccccc23)c1 returned T cruzi HTS inactive, A1 apoptosis 2 inactive and INS-1E rescue inactive.
Screening C[C@H]1CN([C@@H](C)CO)C(=O)c2cc(NS(=O)(=O)c3cccs3)ccc2O[C@H]1CN(C)Cc1ccc(C(=O)Nc2ccccc2N)cc1 returned T cruzi HTS inactive and INS-1E rescue inactive.
C[C@@H]1CN([C@@H](C)CO)C(=O)c2cccc(NC(=O)c3ccncc3)c2O[C@H]1CN(C)Cc1ccc(-c2ccccc2)cc1 was read as T cruzi HTS 83 and INS-1E rescue inactive.
For Cc1ccc(S(=O)(=O)Nc2cccc3c2O[C@@H](CN(C)Cc2ccc(C(=O)Nc4ccccc4N)cc2)[C@@H](C)CN([C@H](C)CO)C3=O)cc1 the results were T cruzi HTS 57, A1 apoptosis 2 inactive and INS-1E rescue inactive.
Screening O=C(O)CCCCCC(=O)N/N=C/c1cc(Br)cs1 returned T cruzi HTS inactive, A1 apoptosis 2 inactive and INS-1E rescue inactive.
